Reference: ChEMBL document CHEMBL4392836, “Second-generation aryl isonitrile compounds targeting multidrug-resistant Staphylococcus aureus” (Bioorg Med Chem, 2019)
Values after ≈ are worked out from the molar mass of the structure shown. Active and inactive are the calls of the source. The calls are words filed in the database; no cut-off is given here.

What was measured:
[1] = tested on: Staphylococcus aureus; experiment: Antibacterial activity against methicillin-resistant Staphylococcus aureus NRS123 USA400 after 18 to 24 hrs by broth microdilution assay; type: functional
In short: (§1)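 CLSI broth microdilution with modifications. Bacteria cultured in TSB and exposed to compounds or control antibiotics in triplicate. Plates incubated aerobically at 37 °C for 18–24 h. MIC is the lowest concentration preventing visible growth.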

[2] = tested on: Klebsiella pneumoniae; experiment: Antibacterial activity against Klebsiella pneumoniae ATCC BAA-1705 after 18 to 24 hrs by broth microdilution assay; type: functional
In short: (§2)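 Broth microdilution MIC per CLSI guidelines with modifications. Bacteria grown in TSB and exposed to compounds or control antibiotics in triplicate. Plates incubated aerobically at 37 °C for 18–24 h. MIC taken as the lowest concentration with no visible growth.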

[3] = tested on: Enterococcus faecium; experiment: Antibacterial activity against vancomycin-resistant Enterococcus faecium ATCC 700221 after 18 to 24 hrs by broth microdilution assay; type: functional
In short: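 Broth microdilution per CLSI with modifications. Cultured in BHI and exposed to compounds in triplicate. Incubated aerobically at 37 °C for 18–24 h. MIC read as the lowest concentration with no visible growth.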

[4] = tested on: Staphylococcus epidermidis; experiment: Antibacterial activity against methicillin-resistant Staphylococcus epidermidis NRS101 after 18 to 24 hrs by broth microdilution assay; type: functional; in short: as §1
[5] = Clearance in human at 625 mg, iv; type: ADME; conditions: in vivo
[6] = tested on: Staphylococcus aureus; experiment: Antibacterial activity against methicillin-sensitive Staphylococcus aureus NRS107 after 18 to 24 hrs by broth microdilution assay; type: functional; in short: as §1
[7] = tested on: Acinetobacter baumannii; experiment: Antibacterial activity against Acinetobacter baumannii BAA1605 after 18 to 24 hrs in presence of colistin by broth microdilution assay; type: functional
In short: (§3)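 To permeabilize the outer membrane, CLSI broth microdilution in TSB (triplicate) was run with subinhibitory colistin: ¼ × MIC for A. baumannii, E. cloacae and E. coli strains, and P. aeruginosa; ½ × MIC for K. pneumoniae. Plates incubated aerobically at 37 °C for 18–24 h. MIC taken as the lowest concentration with no visible growth.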

[8] = clinical; conditions: human, in vivo, iv, 625 mg
[9] = tested on: Acinetobacter baumannii; experiment: Antibacterial activity against Acinetobacter baumannii BAA1605 after 18 to 24 hrs by broth microdilution assay; type: functional; in short: as §2
[10] = tested on: Staphylococcus aureus; experiment: Antibacterial activity against methicillin-resistant Staphylococcus aureus NRS119 after 18 to 24 hrs by broth microdilution assay; type: functional; in short: as §1
[11] = Cmax in human at 625 mg, iv; type: ADME; set-up: dose 625 mg, route intravenous; conditions: in vivo
[12] = tested on: Staphylococcus aureus; experiment: Antibacterial activity against vancomycin-resistant Staphylococcus aureus VRS10 after 18 to 24 hrs by broth microdilution assay; type: functional; in short: as §1
[13] = tested on: Staphylococcus aureus; experiment: Antibacterial activity against methicillin-resistant Staphylococcus aureus NRS385 USA500 after 18 to 24 hrs by broth microdilution assay; type: functional; in short: as §1
[14] = tested on: Pseudomonas aeruginosa; experiment: Antibacterial activity against Pseudomonas aeruginosa ATCC 15442 after 18 to 24 hrs in presence of colistin by broth microdilution assay; type: functional; in short: as §3
[15] = tested on: Escherichia coli; experiment: Antibacterial activity against Escherichia coli BW25113 after 18 to 24 hrs in presence of colistin by broth microdilution method; type: functional; in short: as §3
[16] = Cmax in human at 625 mg, po; type: ADME; set-up: dose 625 mg, route oral; conditions: in vivo
[17] = tested on: Streptococcus pneumoniae; experiment: Antibacterial activity against penicillin-resistant Streptococcus pneumoniae ATCC 700677 after 18 to 24 hrs by broth microdilution assay; type: functional
In short: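 CLSI broth microdilution with modifications. Bacteria exposed to compounds in triplicate and incubated at 37 °C with 5% CO₂ for 18–24 h. MIC is the lowest concentration preventing visible growth.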

[18] = tested on: Escherichia coli; experiment: Antibacterial activity against AcrAB-TolC deficient Escherichia coli […] after 18 to 24 hrs in absence of colistin by broth microdilution method; type: functional; in short: as §2
[19] = tested on: Enterobacter cloacae; experiment: Antibacterial activity against Enterobacter cloacae BAA1134 after 18 to 24 hrs in presence of colistin by broth microdilution assay; type: functional; in short: as §3
[20] = Tmax in human at 625 mg, po; type: ADME; conditions: in vivo
[21] = tested on: Escherichia coli; experiment: Antibacterial activity against Escherichia coli BW25113 after 18 to 24 hrs in absence of colistin by broth microdilution method; type: functional; in short: as §2
[22] = Tmax in human at 625 mg, iv; type: ADME; conditions: in vivo
[23] = tested on: Staphylococcus aureus; experiment: Antibacterial activity against methicillin-resistant Staphylococcus aureus USA300 NRS384 after 18 to 24 hrs by broth microdilution assay; type: functional; in short: as §1
[24] = tested on: Escherichia coli; experiment: Antibacterial activity against AcrAB-TolC deficient Escherichia coli […] after 18 to 24 hrs in presence of colistin by broth microdilution method; type: functional; in short: as §3
[25] = tested on: Staphylococcus aureus; experiment: Antibacterial activity against vancomycin-resistant Staphylococcus aureus VRS11a after 18 to 24 hrs by broth microdilution assay; type: functional; in short: as §1
[26] = tested on: Klebsiella pneumoniae; experiment: Antibacterial activity against Klebsiella pneumoniae ATCC BAA-1705 after 18 to 24 hrs in presence of colistin by broth microdilution assay; type: functional; in short: as §3
[27] = tested on: Pseudomonas aeruginosa; experiment: Antibacterial activity against Pseudomonas aeruginosa ATCC 15442 after 18 to 24 hrs by broth microdilution assay; type: functional; in short: as §2
[28] = tested on: Enterobacter cloacae; experiment: Antibacterial activity against Enterobacter cloacae BAA1134 after 18 to 24 hrs by broth microdilution assay; type: functional; in short: as §2
[29] = Toxicity in wounded skin area of Balb/c mouse infected with methicillin-resistant Staphylococcus aureus USA300 at 2% administered topically twice daily for 5 consecutive days measured 4 times daily during compound dosing; conditions: in vivo, topical_or_ocular
In short: (§4)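 Female Balb/c mice with intradermal MRSA USA300 abscesses were treated topically twice daily for 5 days with a 2% suspension in petroleum jelly, alongside a vehicle group. Mice were checked at least four times daily during infection and treatment for adverse reactions. Wounds were examined for inflammation and toxicity.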

[30] = tested on: Mus musculus; experiment: Induction of inflammation in wounded skin area of Balb/c mouse infected with methicillin-resistant Staphylococcus aureus USA300 at 2% administered topically twice daily for 5 consecutive days measured 4 times daily during compound dosing; type: organism-based; conditions: in vivo, topical_or_ocular; in short: as §4
[31] = tested on: Staphylococcus aureus; experiment: Bacteriostatic activity against methicillin-resistant Staphylococcus aureus USA400 NRS123 at 4 times MIC measured after 24 hrs by time-kill assay; type: functional, organism-based
[32] = Cytotoxicity against human HaCaT cells assessed as cell viability at 128 uM measured after 24 hrs by MTS assay; type: cell-based; conditions: read-out: Activity
In short: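 HaCaT keratinocytes grown in DMEM with 10% FBS at 37 °C, 5% CO₂. Compounds tested at 16, 32, 64 and 128 µM in triplicate for 24 h; controls received matching DMSO. Viability expressed as percent of DMSO-treated cells (mean ± SD).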

[33] = tested on: Staphylococcus aureus; experiment: Antibacterial activity against methicillin-resistant Staphylococcus aureus USA300 infected in Balb/c mouse assessed as reduction in bacterial burden in wounded skin area at 2% administered topically twice daily for 5 consecutive days measured 12 hrs post last dose relative to control; type: functional; set-up: scale not given: the % may be the effect or the level left
In short: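 Eight-week-old female Balb/c mice (n = 5 per group) received an intradermal injection of 40 μL of 1.32 × 10⁹ CFU/mL MRSA USA300. From abscess formation (~48 h), a 2% suspension in petroleum jelly was applied topically twice daily for 5 days, with a vehicle-only group. Mice were euthanized 12 h after the last dose. Wounds were homogenized in PBS, serially diluted and plated on mannitol salt agar (≥16 h, 37 °C). CFU reduction was calculated against vehicle.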

N#Cc1ccc(CCC2CCNc3ccccc32)cc1 (stereo not drawn)
MIC [1]: 32 µM (≈ 8.4 µg/mL)

CC(=O)NC[C@H]1CN(c2ccc(N3CCOCC3)c(F)c2)C(=O)O1 [LINEZOLID]
MIC [2]: > 64 µM | MIC [3]: 0.5 µM (≈ 0.169 µg/mL) | MIC [4]: 2 µM (≈ 0.675 µg/mL) | clearance [5]: 1.74 mL/min/kg | MIC [6]: 2 µM (≈ 0.675 µg/mL) | MIC [7]: > 64 µM | half-life [8]: 4.4 h | MIC [9]: > 64 µM | MIC [10]: 32 µM (≈ 10.8 µg/mL) | Cmax [11]: 13400 ng/mL | MIC [12]: 2 µM (≈ 0.675 µg/mL) | MIC [13]: 4 µM (≈ 1.35 µg/mL) | MIC [1]: 1 µM (≈ 0.337 µg/mL) | MIC [14]: > 64 µM | MIC [15]: > 64 µM | Cmax [16]: 12700 ng/mL | MIC [17]: 2 µM (≈ 0.675 µg/mL) | MIC [18]: 16 µM (≈ 5.4 µg/mL) | MIC [19]: 16 µM | Tmax [20]: 1.33 h | MIC [21]: > 64 µM | Tmax [22]: 0.5 h | MIC [23]: 2 µM (≈ 0.675 µg/mL) | MIC [24]: 16 µM | MIC [25]: 2 µM (≈ 0.675 µg/mL) | MIC [26]: > 64 µM | MIC [27]: > 64 µM | MIC [28]: > 64 µM

N#Cc1ccc(/C=C/c2ccco2)cc1
MIC [1]: 32 µM (≈ 6.25 µg/mL)

N#Cc1ccc(/C=C/c2ccc(C#N)cc2)cc1
Activity [29]: Non-Toxic | MIC [2]: > 64 µM | MIC [3]: > 64 µM | MIC [4]: 1 µM (≈ 0.23 µg/mL) | MIC [6]: 4 µM (≈ 0.921 µg/mL) | MIC [7]: 16 µM | Activity [30]: Non-Toxic | MIC [9]: > 64 µM | MIC [10]: 1 µM (≈ 0.23 µg/mL) | MIC [12]: 8 µM (≈ 1.84 µg/mL) | MIC [13]: 8 µM (≈ 1.84 µg/mL) | MIC [1]: 8 µM (≈ 1.84 µg/mL) | MIC [14]: > 64 µM | MIC [15]: > 64 µM | MIC [17]: 8 µM (≈ 1.84 µg/mL) | Activity [31]: Active | MIC [18]: > 64 µM | MIC [19]: 4 µM | MIC [21]: > 64 µM | viability at 24 h, 128 µM [32]: > 90% | MIC [23]: 2 µM (≈ 0.461 µg/mL) | MIC [24]: > 64 µM | Activity [33]: 79.02% | MIC [25]: 8 µM (≈ 1.84 µg/mL) | MIC [26]: > 64 µM | MIC [27]: > 64 µM | MIC [28]: > 64 µM

N#Cc1ccc(CCc2ccc(C#N)cc2)cc1
MIC [1]: > 64 µM

CC(=O)O[C@H]1C[C@@]2(C)[C@@H](C[C@@H](O)[C@H]3[C@@]4(C)CC[C@@H](O)[C@@H](C)[C@@H]4CC[C@@]32C)/C1=C(\CCC=C(C)C)C(=O)O [FUSIDIC ACID]
Activity [29]: Non-Toxic | Activity [30]: Non-Toxic | Activity [33]: 77.78%

N#Cc1ccc(/C=C/c2ccc(C(F)(F)F)cc2)cc1
MIC [1]: 32 µM (≈ 8.74 µg/mL)

N#Cc1ccc(CCc2cccc(C#N)c2)cc1
MIC [1]: 32 µM (≈ 7.43 µg/mL)

CC/C(=C\c1ccccc1C#N)c1ccccc1
MIC [23]: 4 µM (≈ 0.933 µg/mL)

N#Cc1ccc(CCc2cccnc2)cc1
MIC [1]: > 64 µM

CC[C@H]1OC(=O)[C@H](C)[C@@H](O[C@H]2C[C@@](C)(OC)[C@@H](O)[C@H](C)O2)[C@H](C)[C@@H](O[C@@H]2O[C@H](C)C[C@H](N(C)C)[C@H]2O)[C@](C)(O)C[C@@H](C)C(=O)[C@H](C)[C@@H](O)[C@]1(C)O [ERYTHROMYCIN]
MIC [2]: > 64 µM | MIC [7]: 4 µM | MIC [9]: 16 µM (≈ 11.7 µg/mL) | MIC [14]: 4 µM | MIC [15]: 1 µM | MIC [18]: 2 µM (≈ 1.47 µg/mL) | MIC [19]: 1 µM | MIC [21]: 64 µM (≈ 47 µg/mL) | MIC [24]: 0.5 µM | MIC [26]: 16 µM | MIC [27]: > 64 µM | MIC [28]: > 64 µM

N#Cc1ccc(CCC2CCc3ccccc3N2)cc1 (stereo not drawn)
MIC [1]: 16 µM (≈ 4.2 µg/mL)
